Source: PubChem (Sanford-Burnham Center for Chemical Genomics)
Scp1 inh: inhibitors of human Scp-1 phosphatase; 340,000 compounds, 0.88% hits; Recombinant Scp1, phosphopeptide, malachite green phosphate absorbance; inhibition, % at 20 µM; Q9GZU7; AID 493091;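 active = inhibition above about 50% at 20 µM, limit read from the data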;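 note: plate controls were DMSO wells with enzyme for no effect and wells lacking enzyme for full effect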
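System: truncated SCP-1 phosphatase (76-261aa); medium: Tris acetate buffer pH 5.5 with MgCl2 and Tween-20; incubation: 45 min room-temperature reaction, 5 min colour, 30 min stabiliser; compound: single 20 µM dose, 1% DMSO; reagent: Phosphorylated 17-residue peptide substrate; read-out: % inhibition at 20 µM; technique: colorimetric free-phosphate detection, absorbance 630 nm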
SUMO1 PPI mod: modulators of human SUMO1-mediated protein-protein interactions; P63165; SUMO1 binding to a labelled peptide, TR-FRET, 1 h; inhibition, % at 20 µM; 360,000 compounds, 0.33% hits; in the data active = inhibition above about 37%
LMPTP inh: blocks human LMPTP phosphatase; P24666; recombinant LMPTP-A, OMFP fluorogenic substrate, fluorescence intensity; inhibition, % at 20 µM; 360,000 compounds, 0.22% hits; AID 651560;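 active = compounds that cut the enzyme signal by at least half of the control window in the single-dose screen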;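 note: plate controls were DMSO wells with enzyme plus substrate for no effect and substrate without enzyme for full effect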
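Material: LMPTP-A; amount: 0.625 nM enzyme; doses: single 20 µM dose; times: reaction 50 min, room temperature, dark; technique: fluorescence intensity of OMFP turnover product; benchmarks: no-enzyme and uninhibited controls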
STEP block: blocks human striatal-enriched tyrosine phosphatase; P54829; recombinant STEP, OMFP fluorogenic substrate, fluorescence; inhibition, % at 20 µM; 360,000 compounds, 0.25% hits;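 active = inhibition at 20 µM, scaled per plate between control wells, above about 37%, limit read from the data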;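 note: 0% = DMSO with enzyme and substrate and 100% = substrate only without enzyme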
Target sequence (P54829 whole entry, looked up): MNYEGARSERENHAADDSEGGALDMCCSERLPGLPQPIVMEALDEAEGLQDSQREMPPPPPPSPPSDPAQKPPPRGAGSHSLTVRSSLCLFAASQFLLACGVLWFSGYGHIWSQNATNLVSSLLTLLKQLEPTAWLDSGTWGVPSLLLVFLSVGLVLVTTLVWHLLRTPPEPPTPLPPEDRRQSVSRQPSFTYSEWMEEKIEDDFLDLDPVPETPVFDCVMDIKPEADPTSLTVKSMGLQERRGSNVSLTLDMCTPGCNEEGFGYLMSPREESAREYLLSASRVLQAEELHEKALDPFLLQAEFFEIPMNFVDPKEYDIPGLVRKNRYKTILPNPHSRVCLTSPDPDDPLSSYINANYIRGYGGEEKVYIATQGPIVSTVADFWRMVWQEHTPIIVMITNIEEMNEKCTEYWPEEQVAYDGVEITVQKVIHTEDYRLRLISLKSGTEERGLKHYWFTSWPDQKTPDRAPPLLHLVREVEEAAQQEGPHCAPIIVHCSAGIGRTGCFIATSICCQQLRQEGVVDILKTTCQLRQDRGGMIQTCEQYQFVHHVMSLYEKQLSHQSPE
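Material: STEP (striatal-enriched tyrosine phosphatase) enzyme, cell-free | Medium: 50 mM Bis-Tris pH 6.0 with 2.5 mM DTT and 0.005% Tween 20 | Read-out: Percent inhibition scaled to no-enzyme and uninhibited-enzyme controls, plate-pattern corrected | Signal: Fluorescence read at 480 nm ex / 540 nm em | Times: 20 min reaction, room temperature, in the dark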
DNMT1 inh: inhibitors of human DNMT1; P26358; DNMT1 molecular beacon, Hinp1I cleavage, fluorescence; inhibition (reported as % activation of signal), % at 10 µM; 360,000 compounds, 0.83% hits; in the data active = inhibition above about 50%
* = called active by the depositor; . = no result given; + = active, no number. Only some compounds are listed: those with a hit (about 1.7% of all), similar ones and a draw of the others.

SMILES	Scp1 inh	SUMO1 PPI mod	LMPTP inh	STEP block	DNMT1 inh
CCCCN(C)C1=CC2=CC(=C(C#N)C#N)CCC2CC1 (stereo not drawn)	-5.0	18.6	2.6	-271.3	+
COc1ccc2nc(SCC(=O)NCC(F)(F)F)[nH]c2c1	-8.9	-2.3	-1.7	0.7	2.8
O=C(CCCN1C(=O)c2ccccc2C1=O)NCCN1C(=O)S/C(=C\c2cccs2)C1=O	1.5	-22.1	0.0	0.6	-0.8
Cc1ccc2c(N)c(C)ccc2c1	-8.5	-18.3	-0.6	-1.7	-9.0
CCOC(=O)N1CCC(NC(=O)c2ccccc2C(=O)O)CC1	-0.7	42.9*	-1.8	-0.8	1.5
COc1ccc(/C=N\NC(=O)c2cc3c(ccc4ccccc43)o2)cc1O	20.0	67.9*	3.4	6.6	-5.6
COc1cc(NC(=O)c2cccs2)c(C(=O)OCC(=O)NCc2ccco2)cc1OC	26.5	16.2	5.4	2.3	11.6
CCN1C(=O)/C(=C/C=C2/Sc3ccc4ccccc4c3N2CCO)SC1=S	-15.7	40.9*	-1.4	-0.1	12.0
O=C(C=P(c1ccccc1)(c1ccccc1)c1ccccc1)c1ccccc1-c1ccccc1C(=O)C=P(c1ccccc1)(c1ccccc1)c1ccccc1	35.7	-39.2	58.6*	7.2	7.9
S=C(NCc1ccccn1)NN=Cc1ccccn1	-4.7	-8.8	-0.7	2.8	-0.6
COc1cccc(C(=O)NCC(=O)NCc2cc(=O)n(C)c(=O)n2C)c1	-7.5	4.8	-1.0	0.9	1.5
Cc1nc2ccc3nc(NC(=O)c4ccco4)sc3c2s1	25.1	54.5*	0.3	3.6	6.3
CCCCCCC(=O)Nc1nc(C)c(-c2csc(Nc3cc(Cl)ccc3C)n2)s1	11.9	87.3*	-0.2	1.8	-27.7
O=C1c2cccnc2C(=O)N1Cc1ccc(S(=O)(=O)N2CCN(c3ccc(Cl)cc3)CC2)cc1	-11.2	60.2*	2.4	1.7	-1.4
O=C(CCCSc1nc2ccccc2[nH]1)NC1CCCCC1	4.0	-4.5	-1.5	0.0	7.1
COc1ccc(NCC(=O)Nc2c(C)cccc2C)cc1S(=O)(=O)N1CCOCC1	.	-3.4	-1.5	-2.1	1.3
COc1ccccc1NC(=O)COc1coc(CN2CCN(c3ccccc3)CC2)cc1=O	7.5	6.0	0.0	0.7	-0.9
O=C(COC(=O)C1CCN(c2ccc(C(F)(F)F)cn2)CC1)NCc1ccc(F)cc1	-6.9	6.8	2.2	-0.9	0.5
Cc1ccc(C(=O)NCCCNCCCNC(=O)c2ccc(C)nc2)cn1	-2.6	0.2	-4.2	0.0	-0.9
O=C(N/N=C/c1ccc(-c2ccc(Cl)c(C(=O)O)c2)o1)c1cc2c(ccc3ccccc32)o1	88.8*	20.9	7.8	27.7	32.4
CCn1cc(C(=O)O)c(=O)c2cc(F)c(N3CCN(C(=S)NC(=O)c4ccccc4)CC3)cc21	-15.5	7.8	66.5*	-0.5	-3.2
C#CCOCCOCCOCCNc1nc(N2CCN(C(=O)CCCCCCCCCCNC(=O)[C@H]([C@@H](C)CC)n3cc(CCCCCN)nn3)CC2)nc(N2CCN(C(=O)CCCCCCCCCCNC(=O)[C@H]([C@@H](C)CC)n3cc(CCCCN=C(N)N)nn3)CC2)n1	.	78.6*	2.6	4.9	-129.7
N#Cc1c(-c2ccccc2)c(C#N)c2nc3ccccc3n2c1N	-1.0	-4.8	1.3	-0.6	-20.1
O=C(NCc1ccco1)c1cccc2c1C(=O)c1ccc(/C=C/c3ccccc3)cc1S2(=O)=O	74.9*	-9.6	4.6	-1.9	13.4
CCNC(=O)N1C[C@H]2CON(C)[C@H]2C[C@H]1c1ccccc1Br	.	-0.2	-1.1	1.8	1.5
SMILES	Scp1 inh	SUMO1 PPI mod	LMPTP inh	STEP block	DNMT1 inh
CCN(c1ccc(NC(=O)COC(=O)/C=C/c2ccco2)cc1)C(C)C	2.1	-26.0	-0.9	2.2	-4.6
Cc1ccc(CNc2ccc(O)cc2)cc1	-7.2	68.0*	17.6	7.5	-5.9
COc1ccc(Nc2cc(C)c3c(O)cccc3n2)cc1	-4.1	-0.9	79.3*	-3.3	-13.8
COc1cc(S(=O)(=O)n2ccc(C)n2)c(C)cc1C	.	-6.5	-1.9	1.0	-1.0
CC(=O)Oc1ccc(-c2ccc(C(=O)OCC(=O)N(C)CC(=O)Nc3ccccc3Cl)cc2)cc1	-9.6	-1.2	0.3	0.7	-2.8
O=C(Nc1ccc(Cl)c(-c2nc3ccccc3[nH]2)c1)c1ccc2c(c1)OCO2	0.1	6.2	2.4	1.7	-7.2
